Results as given in ChEMBL document CHEMBL1130313, “1-[(omega-aminoalkyl)amino]-4-[N-(omega-aminoalkyl)carbamoyl]-9-oxo-9, 10-dihydroacridines as intercalating cytotoxic agents: synthesis, DNA binding, and biological evaluation” (J Med Chem, 1997).

Key:
[1] = test system: HT-29; experiment: Cytotoxic potency required to inhibit HT-29 cell growth by 50% after cell drug contact for 144 hrs; type: functional, cell-based; conditions: Homo sapiens, HT-29, 144 h
[2] = test system: G-361; experiment: Cytotoxic potency required to inhibit G-361 cell growth by 50%; type: functional, cell-based; conditions: Homo sapiens
Outline: (§1)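 Human ovarian carcinoma (A2780, CH1, SKOV-3) or melanoma G-361 cells were plated at 100-5000 cells and allowed to adhere overnight. Aqueous drug at pH 7.0, diluted from DMSO stock, was applied at various concentrations for 96 h continuous exposure at 37 °C. Growth was measured by sulforhodamine B protein staining. IC50 is 50% growth inhibition versus untreated controls.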

[3] = test system: Calf thymus DNA; experiment: Inhibitory concentration against ethidium:Calf thymus DNA (1.26:1) binding at pH 7; type: nucleic-acid assay; conditions: Bos taurus
Outline: (§2)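 Ethidium displacement at pH 7: 1.26 μM ethidium bromide with 1 μM CT-DNA in 10 mM TES, 0.1 mM EDTA. Drug (stock ~5 mM in DMSO) is titrated in at 20 °C. Read-out is excitation 546 nm, emission 595 nm. C50 is the drug concentration cutting bound-ethidium fluorescence by 50%; mean of three determinations.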

[4] = test system: Calf thymus DNA; experiment: Inhibitory concentration against ethidium:calf thymus DNA (1.26:1) binding at pH 5; type: nucleic-acid assay; conditions: Bos taurus
Outline: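 Ethidium displacement at pH 5: 1.26 μM ethidium bromide with 1 μM CT-DNA in 9.3 mM NaCl, 2 mM NaOAc, 0.1 mM EDTA. Drug (stock ~5 mM in DMSO) is added serially at 20 °C. Fluorescence is read with excitation 546 nm and emission 595 nm. C50 is the concentration reducing bound-ethidium fluorescence by 50%; mean of three.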

[5] = test system: CH1; experiment: Cytotoxic potency required to inhibit CH1 cell growth by 50%; type: functional, cell-based; conditions: Homo sapiens; outline: as §1
[6] = test system: SK-OV-3; experiment: Cytotoxic potency required to inhibit SKOV-3 cell growth 50%; type: functional, cell-based; conditions: Homo sapiens; outline: as §1
[7] = test system: A2780; experiment: Cytotoxic potency required to inhibit A2780 cell growth by 50% after cell drug contact for 96 hrs; type: functional, cell-based; conditions: Homo sapiens, A2780, 96 h; outline: as §1
[8] = test system: Calf thymus DNA; experiment: Inhibitory concentration against ethidium:Calf thymus DNA(0.1:1) binding at pH 5; type: nucleic-acid assay; conditions: Bos taurus
Outline: (§3)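 Q (quenching) assay at pH 5: DNA at 20 μM DNAp (CT-DNA, [poly(dA-dT)]2 or [poly(dG-dC)]2) with 2 μM ethidium bromide. Buffer is 9.3 mM NaCl, 2 mM NaOAc, 0.1 mM EDTA, 0.01 M ionic strength. Drug (stock ~5 mM in DMSO) is added serially at 20 °C. Fluorescence is read with excitation 546 nm and emission 595 nm. Q is the concentration halving bound-ethidium fluorescence; mean of three.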

[9] = test system: Nucleic Acid; experiment: Concentration required to give 50% fluorescence quenching of bound ethidium for [ethidium]: [(poly dG-dC)]2 DNA in ratio of 0.1:1 at pH 5; type: nucleic-acid assay; outline: as §3
[10] = Partition coefficient (logP); type: physicochemical; conditions: octanol/water
[11] = test system: L1210; experiment: Cytotoxic potency required to inhibit L1210 cell growth by 50% after cell drug contact for 48 hrs; type: functional, cell-based; conditions: Mus musculus, L1210, 48 h
Outline: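 Mouse L1210 leukemia cells at 5 × 10^4 cells/mL were exposed for 48 h at 37 °C to aqueous drug solutions (≤0.5% v/v DMSO). Surviving cells were counted by Coulter counter against drug-free controls to give IC50. Assays were done in duplicate.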

[12] = test system: Nucleic Acid; experiment: Concentration required to give 50% fluorescence quenching of bound ethidium for [ethidium]: [poly(dA-dT)]2 DNA in ratio of 0.1:1 at pH 5; type: nucleic-acid assay; outline: as §3
[13] = test system: Calf thymus DNA; experiment: Inhibitory concentration against ethidium:Calf thymus DNA(1.26:1) binding at pH 7; type: nucleic-acid assay; conditions: Bos taurus; outline: as §2
[14] = test system: CH1; experiment: Cytotoxic potency against CH1 cell proliferation; type: functional, cell-based; conditions: Homo sapiens; outline: as §1

| C50 [3] [µM] | C50 [4] [µM] | Q [8] [µM] | Q [9] [µM] | logP [10] | Q [12] [µM] | C50 [13] [µM] | SMILES | IC50 [1] [nM] | IC50 [2] [nM] | IC50 [5] [nM] | IC50 [6] [nM] | IC50 [7] [nM] | IC50 [11] [nM] | IC50 [14] [nM] |
| --- | --- | --- | --- | --- | --- | --- | --- | --- | --- | --- | --- | --- | --- | --- |
| 0.94 | 4.8 | 14 | 15 | 4.21 | 13 |  | CN(C)CCNC(=O)c1ccc(N(C)CCN(C)C)c2c(O)c3ccccc3nc12 | 3000 | 1500 | 3400 | 1000 | 410 | 1650 |  |
| 630 | 660 | 340 | 280 |  | > 400 |  | Nc1ccc2c(O)c3ccc(N)cc3nc2c1 |  |  | > 100000 | > 100000 | 37000 | 35000 |  |
| 0.35 | 2 | 4.2 | 4.7 | 4.09 | 3.8 |  | CN(C)CCNC(=O)c1ccc(NCCNCCO)c2c(O)c3ccccc3nc12 | 140 | 280 | 16 | 170 | 17 | 35 |  |
| 2.3 | 20 | 27 | 36 | 7.25 | 19 |  | CCN(CC)CCNC(=O)c1ccc(NCCN(CC)CC)c2c(O)c3ccccc3nc12 | 5700 | 6200 | 1250 | 2400 | 760 | 3300 |  |
| 0.69 | 3.1 | 5.8 | 6.5 | 5.32 | 5.3 |  | COc1ccc2nc3c(C(=O)NCCN(C)C)ccc(NCCN(C)C)c3c(O)c2c1 | 500 | 1250 | 490 | 420 | 57 | 410 |  |
| 1.3 | 5 | 39.5 | 130 |  | 1.6 |  | Cn1cc(NC(=O)c2cc(NC(=O)c3cc(NC=O)cn3C)cn2C)cc1C(=O)NCCC(=N)N |  |  |  |  |  |  |  |
|  | 1.7 | 3.2 | 4.1 | 3.15 | 2.6 | 0.36 | O=C(NCCNCCO)c1ccc(NCCNCCO)c2c(O)c3ccccc3nc12 | > 23000 | 15500 | 165 | 21500 | 4800 | 4000 |  |
|  | 8.9 | 3.8 | 4.5 |  | 25 |  | COc1cc(NS(C)(=O)=O)ccc1Nc1c2ccccc2nc2ccccc12 |  |  |  |  |  |  |  |
| 3.7 | 16 | 4.8 | 6 | 4.42 | 3.7 |  | O=C(NCCN1CCOCC1)c1ccc(NCCN2CCOCC2)c2c(O)c3ccccc3nc12 | 4500 | 7200 | 1250 | 7400 | 1500 | 440 |  |
| 0.28 | 0.83 | 4.4 | 5.6 | 7.73 | 3.4 |  | O=C(NCCN1CCCCC1)c1ccc(NCCN2CCCCC2)c2c(O)c3ccccc3nc12 | 450 | 670 | 1200 | 620 | 24 | 1200 |  |
| 0.17 | 0.61 | 2.1 | 2.4 | 5.68 | 1.8 |  | CN(C)CCNC(=O)c1ccc(NCCN(C)C)c2c(O)c3cc([N+](=O)[O-])ccc3nc12 | 190 | 1800 | 175 | 210 | 42 | 460 |  |
| 0.38 | 3.2 | 4.8 | 6.6 | 5.76 | 3.2 |  | CN(C)CCCNC(=O)c1ccc(NCCCN(C)C)c2c(O)c3ccccc3nc12 | 580 | 3600 | 335 | 400 | 110 | 520 |  |
| 0.34 | 1.1 | 3.3 | 3.5 | 5.12 | 3.1 |  | CN(C)CCNC(=O)c1ccc(NCCN(C)C)c2c(=O)c3ccccc3[nH]c12 | 94 | 15 |  | 400 | 15 | 44 | 20 |
| 0.37 | 2.2 | 4.8 | 5.4 | 4.77 | 4.4 |  | CN(C)CCNC(=O)c1ccc(NCCN(C)C)c2c(O)c3cc(O)ccc3nc12 | 2000 | 300 | 640 | 170 | 51 | 140 |  |
|  |  | 20 | 14 |  | 24 |  | Nc1ccc2cc3ccc(N)cc3nc2c1 |  |  |  |  |  |  |  |
| 1.5 | 4.4 | 9 | 19 |  | 5 |  | N=C(N)c1ccc(/N=N/Nc2ccc(C(=N)N)cc2)cc1 |  |  |  |  |  |  |  |

| SMILES | C50 [3] [µM] | C50 [4] [µM] | Q [8] [µM] | Q [9] [µM] | logP [10] | Q [12] [µM] | C50 [13] [µM] | IC50 [1] [nM] | IC50 [2] [nM] | IC50 [5] [nM] | IC50 [6] [nM] | IC50 [7] [nM] | IC50 [11] [nM] | IC50 [14] [nM] |
| --- | --- | --- | --- | --- | --- | --- | --- | --- | --- | --- | --- | --- | --- | --- |
| O=C1c2c(O)ccc(O)c2C(=O)c2c(NCCNCCO)ccc(NCCNCCO)c21 [MITOXANTRONE] | 0.037 | 0.021 | 0.34 | 0.37 |  | 0.32 |  | 10 | 0.65 | 2.65 |  | 0.55 | 0.4 |  |
| O=c1c2ccccc2[nH]c2ccccc12 [ACRIDONE] |  |  | > 400 | 340 |  | > 500 |  |  | > 100000 | 77000 | > 100000 | > 100000 | > 100000 |  |
| c1ccc2nc3ccccc3cc2c1 [ACRIDINE] | 320 | 142 | 24 | 22 |  | 26 |  |  |  |  |  | > 100000 |  |  |
